The record followed here is ChEMBL document CHEMBL1148368, “Synthesis and antitumor activity of quinonoid derivatives of cannabinoids” (2004).

One assay deals with MCF7. The experiment in a line: Inhibition of the growth of MCF-7 mammary cancer cells at 3.125 ug/ml concentration. To be noted: Homo sapiens. It counts as functional. The gist of the method: (§1)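 Adherent/epithelial cancer cells were grown in RPMI 1640 with 10% heat-inactivated FCS, 2 mM L-glutamine, penicillin and streptomycin at 37 °C in 5% CO2. Cells were seeded at 0.02×10^6 per well with varied quinone concentrations. MTT readout was taken after 3 days. Five replicate wells were used per concentration, in 2–3 repeat experiments. Results are % inhibition versus untreated wells given 0.5% ethanol vehicle.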

Assay [1] has as its system Raji. The experiment in a line: Inhibition of the growth of Raji lymphoma cells at 1.56 ug/ml concentration. Format: functional. To be noted: Homo sapiens. The gist of the method: (§2)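 Lymphoma cells were suspended in RPMI 1640 with 20% heat-inactivated FCS, 2 mM L-glutamine, penicillin and streptomycin at 37 °C in 5% CO2. Cells were plated at 0.02×10^6 per well with varied quinone concentrations. MTT reduction was measured on day 3. Five replicate wells were used per concentration, in 2–3 repeat experiments. Inhibition is expressed as % versus 0.5% ethanol vehicle wells.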

Assay [2] has as its system Jurkat. The experiment in a line: Inhibition of the growth of Jurkat lymphoma cells at 1.56 ug/ml concentration. It counts as functional. To be noted: Homo sapiens. The gist of the method: as §2
The subject of assay [3] is Jurkat. The experiment in a line: Inhibition of the growth of Jurkat lymphoma cells at 0.2 ug/ml concentration. It counts as functional. As to conditions: Homo sapiens. The gist of the method: as §2
For assay [4], the system named is Raji. The experiment in a line: Inhibition of the growth of Raji lymphoma cells at 0.2 ug/ml concentration. It counts as functional. To be noted: Homo sapiens. A digest of the protocol: as §2
The test system of a further assay is HT-29. The experiment in a line: Inhibition of the growth of HT-29 colon cancer cells at 3.125 ug/ml concentration. It counts as functional. As to conditions: Homo sapiens. The gist of the method:
as §1

Assay [5] relates to Raji. The experiment in a line: Inhibition of the growth of Raji lymphoma cells at 6.25 ug/ml concentration. It counts as functional. To be noted: Homo sapiens. The gist of the method:
as §2

Assay [6] deals with Raji. The experiment in a line: Inhibition of the growth of Raji lymphoma cells at 12.5-25.0 ug/ml concentration. It counts as functional, Homo sapiens. A digest of the protocol:
as §2

For assay [7], the system named is Jurkat. The experiment in a line: Inhibition of the growth of Jurkat lymphoma cells at 12.5-25.0 ug/ml concentration. It counts as functional, Homo sapiens. A digest of the protocol: as §2
The next assay has as its system SNB-19. The experiment in a line: Concentration of compound required to inhibit the growth of SNB-19 cells. It counts as functional, cell-based. As to conditions: Homo sapiens. A digest of the protocol:
as §1

Take `C=C(C)C1CCC(C)=C[C@H]1C1=C(O)C=C(CCCCC)C(=O)C1=O` (stereo not given in full): the inhibition at 3.125 µg/mL in the assay with MCF7 and in the assay with HT-29 was 50% throughout. The inhibition at 1.56 µg/mL in the assay on Raji [1] and in the assay on Jurkat [2] was 80% throughout. In addition, the inhibition at 0.2 µg/mL in the assay with Jurkat [3] and in the assay on Raji [4] was 50% each time.

For `CCCCCC1=CC(=O)C2=C(OC(C)(C)c3ccc(C)cc32)C1=O`, testing at 6.25 µg/mL in the assay on Raji [5] gave an inhibition of 50%. Besides, the Inhibition in the assay on Raji [6] and with Jurkat [7] was 50% each time.

`CCCCCC1=CC(=O)C2=C(OC(C)(C)[C@@H]3CC=C(C)C[C@@H]23)C1=O` displayed a Concentration with SNB-19 of 100 µg/mL.

The inhibition is the relative decrease from the control value, in per cent. A higher inhibition goes with a strong effect. In general, Inhibition refers to the drop in the measured response relative to a control, in per cent. Read a low Inhibition as little suppression.
